Calls of active or inactive are those of the source. The calls are words filed in the database; no cut-off is given here.
Columns and labels:
[1] = Total plasma clearance after iv dose of 5.10 mg/kg in rats; type: ADME, organism-based; set-up: dose 5.1 mg/kg, route intravenous; details: rat, 5.1 mg/kg, read-out: Clp (converted)
[2] = Area under curve was determined for the compound after iv dose of 5.10 mg/kg in rats; type: ADME, organism-based; set-up: dose 5.1 mg/kg, route intravenous; details: rat, in vivo, 5.1 mg/kg
[3] = Area under curve was determined for the compound after po dose of 5.22 mg/kg in rats; type: ADME, organism-based; set-up: dose 5.22 mg/kg, route oral; details: rat, in vivo
[4] = Maximum serum concentration after po dose of 5.22 mg/kg in rats; type: ADME, organism-based; set-up: dose 5.22 mg/kg, route oral; details: rat
[5] = Oral bioavailability in rats at a dose of 5.22 mg/kg; type: ADME, organism-based; details: rat, in vivo
[6] = Time at which Cmax was reached was determined after po dose of 5.22 mg/kg of compound in rats; type: ADME, organism-based; set-up: dose 5.22 mg/kg, route oral; details: rat, in vivo
Summary of the method: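 Male Sprague–Dawley rats dosed orally with compound in a solution formulation, n = 3–4 per compound; serum drug concentrations measured over time, lower limit of quantitation 50 ng/mL. Tmax reported as the range of observed values across animals.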

[7] = Half-life after po dose of 5.22 mg/kg in rats; type: ADME, organism-based; set-up: dose 5.22 mg/kg, route oral; details: rat, in vivo
[8] = target: T1, GABA-A receptor; anion channel (Rattus norvegicus) (UniProt O09028+P15431+P18506+P18508+P19969+P20236+P23574+P23576+P28471+P28473+P30191+P62813+P63079+P63138+Q91ZM7+Q9ES14); experiment: (§1) Displacement of [3H]flunitrazepam from GABA-A benzodiazepine receptor of rat cortical membranes; type: cell membranes; set-up: concentration or dose not given beside the values; details: Membrane, concentration not given here
Summary of the method: (§2)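 Rat membranes incubated 60 min at 4 °C with [3H]flunitrazepam, 50 µg membrane protein and graded test drug in 200 µL containing NaCl, 10 mM Hepes/Tris pH 7.4 and 1 mM MgCl2; bound ligand separated by rapid filtration on GF/B; mean affinity, SE ≤10% of mean.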

[9] = target: GABA-A receptor; anion channel; experiment: as §1; type: cell membranes, Membrane; summary of the method: as §2
[10] = target: T1, GABA-A receptor; anion channel (Rattus norvegicus); experiment: Shift in [35S]TBPS binding to GABA-A Benzodiazepine receptor of rat brain membrane
[11] = target: T2, GABA-A receptor; alpha-1/beta-2/gamma-2 (Homo sapiens) (UniProt P14867+P47870+P18507); experiment: (§3) In vitro GABA-mediated chloride current in A293 cells expressing GABA-A benzodiazepine receptor alpha-1-beta-2-gamma-2 subunits at 5 uM; type: functional, cell-based; details: HEK293
[12] = target: GABA A receptor alpha-3/beta-2/gamma-2 (Homo sapiens) (UniProt P47870+P18507+P34903); experiment: In vitro GABA-mediated chloride current in A293 cells expressing GABA-A benzodiazepine receptor alpha-3-beta-2-gamma-2 subunits at 5 uM; type: functional, cell-based; details: HEK293
Mus musculus [13] = organism: Mus musculus; experiment: Ability to antagonize the muscle relaxation effect in mice caused by a benzodiazepine full agonist, triazolam.; type: functional
Summary of the method: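 Muscle relaxation induced by triazolam; test compound and triazolam given separately, traction scored 30 min after dosing; ED50 for blocking the relaxant effect.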

Mus musculus [14] = experiment: In vivo efficacy is evaluated by percent control of cerebellar GMP levels in (drug+stress) treated mice/mice under stress; type: functional; set-up: concentration or dose not given beside the values
Summary of the method: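 Male CF-1 mice given drug orally in vehicle 122 before electric footshock stress, controls given vehicle (1 mL/100 g); killed 30 min after treatment; cerebellum homogenized in 1% perchloric acid, iced 30 min, boiled 5 min, spun 17000g 20 min; supernatant cGMP by radioimmunoassay, expressed as % of stress control.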

Mus musculus [15] = experiment: In vivo acute electroshock physical dependence activity in mice; Active; type: functional, organism-based
Rattus norvegicus [16] = experiment: In vivo efficacy evaluated for ability to antagonize metrazole induced clonic convulsions in rat after ip injection; type: functional
Rattus norvegicus [17] = experiment: Geller-cook activity was determined using wilcoxon signed rank test on non punished schedule at dose 1 mg/kg in rats; type: functional
Summary of the method: (§4)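 Geller–Cook conflict schedule with punished and nonpunished response rates recorded per treatment; 6 animals per dose, controls 12–17; each dose compared to its own control by Wilcoxon signed rank test, p < 0.05.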

Rattus norvegicus [18] = experiment: Geller-cook activity was determined using wilcoxon signed rank test on non punished schedule at dose 3 mg/kg in rats; type: functional; summary of the method: as §4
Rattus norvegicus [19] = experiment: Geller-cook activity was determined using wilcoxon signed rank test on punished schedule at dose 1 mg/kg in rats; type: functional; summary of the method: as §4
Rattus norvegicus [20] = experiment: Geller-cook activity was determined using wilcoxon signed rank test on punished schedule at dose 3 mg/kg in rats; type: functional; summary of the method: as §4
Rattus norvegicus [21] = experiment: Mean number of shocks produced by CDPZ in rats at a dose of 12 mg/kg was determined by vogel's punished licking assay; type: functional
Summary of the method: (§5)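 Vogel punished licking test in rats; number of shocks accepted recorded per dose group (n 6–10); each dose compared with the 0 mg/kg group of the same experiment by Wilcoxon rank sum test.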

Rattus norvegicus [22] = experiment: Mean number of shocks produced by the compound in rats at a dose of 0 mg/kg was determined by vogel's punished licking assay; type: functional; summary of the method: as §5
Rattus norvegicus [23] = experiment: Mean number of shocks produced by the compound in rats at a dose of 0.3 mg/kg was determined by vogel's punished licking assay; type: functional; summary of the method: as §5
Rattus norvegicus [24] = experiment: Mean number of shocks produced by the compound in rats at a dose of 1 mg/kg was determined by vogel's punished licking assay; type: functional; summary of the method: as §5
Rattus norvegicus [25] = experiment: Mean number of shocks produced by the compound in rats at a dose of 10 mg/kg was determined by vogel's punished licking assay; type: functional; summary of the method: as §5
Rattus norvegicus [26] = experiment: Mean number of shocks produced by the compound in rats at a dose of 3 mg/kg was determined by vogel's punished licking assay; type: functional; summary of the method: as §5
[27] = target: T2, GABA-A receptor; alpha-1/beta-2/gamma-2 (Homo sapiens); experiment: as §3; type: functional, cell-based; details: HEK293; remark: listed apart in the source
[28] = Half-life after iv dose of 5.10 mg/kg in rats; type: ADME, organism-based; set-up: dose 5.1 mg/kg, route intravenous; details: rat, in vivo, 5.1 mg/kg

clearance [1]: 25.2 mL/min/kg
AUC [2]: 3540 ng·h/mL
AUC [3]: 3570 ng·h/mL
Cmax [4]: 1170 ng/mL
bioavailability [5]: 101%
Tmax [6]: 0.5 h
half-life [7]: 1.8 h
inhibition [8]: 71%
Ki [9]: 3.27 nM
Shift [10]: 0.48
Change in Cl- current [11]: 0.3
Change in Cl- current [12]: 0.54
Change in Cl- current [27]: 0.85
half-life [28]: 1.2 h
SMILES: CCCC(=O)O.C[C@@H]1CN(C(=O)N2Cc3c(C(=O)OC(C)(C)C)ncn3-c3ccc(Cl)cc32)C[C@H](C)N1
ED50 (Mus musculus [13]): > 30 mg/kg
Control (Mus musculus [14]): 64%
Acute electroshock activity (Mus musculus [15]): Active
ED50 (Rattus norvegicus [16]): 3.7 mg/kg
Gellar cook activity (Rattus norvegicus [17]): 47
Gellar cook activity (Rattus norvegicus [18]): 43
Gellar cook activity (Rattus norvegicus [19]): 46
Gellar cook activity (Rattus norvegicus [20]): 27
Mean no. of shocks (Rattus norvegicus [21]): 19
Mean no. of shocks (Rattus norvegicus [22]): 3.8
Mean no. of shocks (Rattus norvegicus [23]): 5.3
Mean no. of shocks (Rattus norvegicus [24]): 3.1
Mean no. of shocks (Rattus norvegicus [25]): 12
Mean no. of shocks (Rattus norvegicus [26]): 5.7
